Measured values published in ChEMBL document CHEMBL6115053, “Optimization and Characterization of N-Acetamide Indoles as Antimalarials That Target PfATP4” (J Med Chem, 2025).
Values after ≈ are worked out from the molar mass of the structure shown. Values joined by “and” are separate entries in the source; they are usually repeats but may differ in a detail not shown here. Equal entries are not always repeated. Active and inactive are the calls of the source. The rule behind the calls is not given here.

What was measured:
Plasmodium berghei [1] = assay: Antimalarial activity against Plasmodium berghei ANKA infected in female BALB/c mouse assessed as parasitemia at 30 mg/kg, po measured for 2 to 72 hrs post infection by Giemsa staining based light microscopy; format: functional; details: time 2-72 hrs
Plasmodium berghei [2] = assay: Antimalarial activity against Plasmodium berghei ANKA infected in female BALB/c mouse assessed as reduction in parasitemia at 30 mg/kg, po measured for 2 to 72 hrs post infection by Giemsa staining based light microscopy; format: functional; design: scale not given: the % may be the effect or the level left; details: time 2-72 hrs
[3] = Lipophilicity, logD of compound at pH 7.4 by shake-flask method; format: physicochemical; details: buffer
[4] = Aqueous solubility in PBS buffer at pH 7.4; format: physicochemical
[5] = AUC (0 to last) in CD-1 mouse at 20 mg/kg, po; format: ADME, organism-based; details: in vivo
Plasmodium falciparum [6] = assay: Antiplasmodial activity against Plasmodium flaciparum NF54 stage V gametocytes infected in Anopheles stephensi with parasite infected blood meal assessed as reduction in oocyst count at 500 nM measured 7 days post blood infection by light microscopic analysis relative to control; format: functional; design: scale not given: the % may be the effect or the level left; details: time 7 day
Method in brief: (§1)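 Stage V gametocytes of P. falciparum NF54 were treated with compound and fed to Anopheles stephensi in a standard membrane feeding assay. Midguts were dissected 7 days after the blood meal and oocysts counted. Results were given as average oocyst intensity ± SEM, with a t test against vehicle.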

[7] = Half life in CD-1 mouse at 20 mg/kg, po; format: ADME, organism-based; details: in vivo
[8] = Cmax in CD-1 mouse at 20 mg/kg, po; format: ADME, organism-based; details: in vivo
[9] = Tmax in CD-1 mouse at 20 mg/kg, po; format: ADME, organism-based; details: in vivo
[10] = Permeability across basolateral to apical side in human Caco-2 cells; format: ADME, cell-based
Plasmodium berghei [11] = assay: Antimalarial activity against Plasmodium berghei ANKA infected in female BALB/c mouse assessed as parasitemia at 50 mg/kg, po measured for 2 to 72 hrs post infection by Giemsa staining based light microscopy; format: functional; details: time 2-72 hrs
Plasmodium falciparum [12] = assay: Antimalarial activity against Plasmodium falciparum NF54 infected assessed as inhibition of male gamete formation incubated for 48 hrs by automated bright field microscopic analysis; format: functional, organism-based; details: NF54, 48 h
[13] = Metabolic stability in human liver microsome assessed as intrinsic clearance; format: ADME; details: microsomes
Plasmodium berghei [14] = assay: Antimalarial activity against Plasmodium berghei ANKA infected in female BALB/c mouse assessed as reduction in parasitemia at 50 mg/kg, po measured for 2 to 72 hrs post infection by Giemsa staining based light microscopy; format: functional; design: scale not given: the % may be the effect or the level left; details: time 2-72 hrs
Plasmodium falciparum [15] = assay: Antiplasmodial activity against Plasmodium flaciparum NF54 stage V gametocytes infected in Anopheles stephensi with parasite infected blood meal assessed as reduction in oocyst count at 100 nM measured 7 days post blood infection by light microscopic analysis relative to control; format: functional; design: scale not given: the % may be the effect or the level left; details: time 7 day; method in brief: as §1
HepG2 = assay: Cytotoxicity against human HepG2 cells assessed as inhibition of cell growth incubated for 48 hrs by celltiterglo assay; format: toxicity, cell-based; details: hepg2, 48 h
[16] = Metabolic stability in rat hepatocyte […] assessed as intrinsic clearance measured per 10^6 cells; format: ADME, cell-based; details: hepatocytes
[17] = Metabolic stability in mouse liver microsome assessed as intrinsic clearance; format: ADME; details: microsomes
[18] = Permeability across apical to basolateral side in human Caco-2 cells; format: ADME, cell-based
Plasmodium falciparum [19] = assay: Antiplasmodial activity against asexual Plasmodium falciparum 3D7 infected in human […] cells assessed as reduction in parasite growth measured for 72 hrs by LDH assay; format: functional, organism-based; details: 3D7, 72 h
Plasmodium falciparum [20] = assay: Antimalarial activity against Plasmodium falciparum NF54 infected assessed as inhibition of female gamete formation incubated for 48 hrs by automated bright field microscopic analysis; format: functional, organism-based; details: NF54, 48 h
[21] = Clearance in CD-1 mouse at 20 mg/kg, po; format: ADME, organism-based; details: in vivo
[22] = biological target: T1, P-type sodium-transporting ATPase4 (Plasmodium falciparum (isolate 3D7)) (UniProt A0A143ZZK9); assay: Inhibition of Plasmodium falciparum 3D7 ATP4 assessed as reduction in Na+-ATPase activity at 2 uM incubated for 10 mins under high [Na+] condition in absence of KAE609
T1 sequence (whole entry): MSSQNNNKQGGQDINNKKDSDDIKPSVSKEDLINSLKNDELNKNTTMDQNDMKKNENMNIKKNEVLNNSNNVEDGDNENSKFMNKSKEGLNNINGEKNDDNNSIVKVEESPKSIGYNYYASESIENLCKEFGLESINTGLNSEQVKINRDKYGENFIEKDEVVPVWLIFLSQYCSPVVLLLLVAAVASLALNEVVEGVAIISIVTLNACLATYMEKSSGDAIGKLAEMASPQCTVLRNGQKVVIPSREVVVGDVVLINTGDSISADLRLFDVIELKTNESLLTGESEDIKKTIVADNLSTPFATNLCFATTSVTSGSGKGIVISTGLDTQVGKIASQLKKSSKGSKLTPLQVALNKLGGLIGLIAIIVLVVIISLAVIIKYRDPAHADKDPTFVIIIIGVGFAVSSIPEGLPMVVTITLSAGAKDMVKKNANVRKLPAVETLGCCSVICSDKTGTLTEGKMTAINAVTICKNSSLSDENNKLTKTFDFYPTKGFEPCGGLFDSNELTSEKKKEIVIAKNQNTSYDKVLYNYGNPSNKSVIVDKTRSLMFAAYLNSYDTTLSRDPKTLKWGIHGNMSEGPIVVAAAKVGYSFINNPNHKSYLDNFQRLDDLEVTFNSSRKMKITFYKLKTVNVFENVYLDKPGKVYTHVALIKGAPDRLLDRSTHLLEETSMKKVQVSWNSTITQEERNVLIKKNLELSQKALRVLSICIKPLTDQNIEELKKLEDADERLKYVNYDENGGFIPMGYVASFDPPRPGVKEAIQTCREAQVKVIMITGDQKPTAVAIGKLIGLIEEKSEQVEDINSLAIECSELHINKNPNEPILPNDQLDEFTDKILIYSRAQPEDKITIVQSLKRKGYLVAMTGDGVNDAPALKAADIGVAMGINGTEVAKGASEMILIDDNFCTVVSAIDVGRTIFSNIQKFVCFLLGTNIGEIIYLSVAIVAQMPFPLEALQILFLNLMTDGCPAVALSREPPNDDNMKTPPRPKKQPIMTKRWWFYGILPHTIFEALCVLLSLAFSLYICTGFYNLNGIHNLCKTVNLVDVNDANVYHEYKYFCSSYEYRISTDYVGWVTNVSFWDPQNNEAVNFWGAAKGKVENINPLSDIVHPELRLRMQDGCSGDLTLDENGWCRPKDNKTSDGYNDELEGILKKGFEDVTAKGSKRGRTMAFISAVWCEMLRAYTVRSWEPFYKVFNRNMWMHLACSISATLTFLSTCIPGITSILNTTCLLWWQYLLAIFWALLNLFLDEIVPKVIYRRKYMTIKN

[23] = biological target: T2, P-type sodium-transporting ATPase4 (Plasmodium falciparum (isolate 3D7), UniProt A0A143ZZK9); assay: Inhibition of Plasmodium falciparum 3D7 ATP4
T2 sequence (A0A143ZZK9 whole entry): T1 sequence (whole entry)

[24] = Inhibition of Plasmodium falciparum Dd2 ATP4 assessed as reduction in Na+-ATPase activity incubated for 10 mins in presence of ATP
Method in brief: (§2)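 Membranes were prepared from Dd2-Polδ parasites (wild-type PfATP4) or Dd2-Polδ-PfATP4G358S parasites. ATPase activity was read as Pi production, with 1 mM Na2ATP, at high [Na+] (152 mM) and low [Na+] (2 mM). PfATP4-associated activity is the high-Na+ minus low-Na+ Pi, expressed as % of the high-Na+ control, over a concentration range. Data are means ± SEM of 2–5 independent membrane preparations.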

[25] = Inhibition of Plasmodium falciparum Dd2 ATP4 G358S mutant assessed as reduction in Na+-ATPase activity incubated for 10 mins in presence of ATP; method in brief: as §2

C[C@@H]1CC[C@H]2[C@@H](C)C(=O)O[C@@H]3O[C@@]4(C)CC[C@@H]1[C@]32OO4 [ARTEMISININ]
Activity (Plasmodium berghei [1]): 2.6%
Activity (Plasmodium berghei [2]): 92.4%

COc1cc(NC(=O)Cn2cc(Cl)c3cc(F)c(-c4cnn(C)c4)cc32)cc(OC)c1OC
logD [3]: 4.8
solubility kinetic [4]: < 2.5 µM
AUC(0-t) [5]: 8190 ng·h/mL
Activity (Plasmodium falciparum [6]): 83%
half-life [7]: 2.16 h
Cmax [8]: 700 ng/mL
Tmax [9]: 5.33 h
permeability [10]: 1.5 10^-6 cm/s
Activity (Plasmodium berghei [11]): 15.3%
EC50 (Plasmodium falciparum [12]): 210 nM
intrinsic clearance (CLint) [13]: < 3.5 µL/min/mg
Activity (Plasmodium berghei [14]): 55%
Activity (Plasmodium falciparum [15]): 59%
CC50 (HepG2): > 40000 nM
intrinsic clearance (CLint) [16]: 2.6 uL/min/10^6 cells
intrinsic clearance (CLint) [17]: 6.8 µL/min/mg
permeability [18]: 0.8 10^-6 cm/s
EC50 (Plasmodium falciparum [19]): 13 nM
EC50 (Plasmodium falciparum [20]): 250 nM
CL/F [21]: 42 mL/min/kg

Cn1cc(-c2ccc3c(C#N)cn(CC(=O)Nc4ccccc4Cl)c3c2)cn1
logD [3]: 3
solubility kinetic [4]: 4.9 µM (≈ 1.91 µg/mL)
inhibition [22]: Active
IC50 [23]: 150 nM
intrinsic clearance (CLint) [13]: 62 µL/min/mg
CC50 (HepG2): > 40000 nM
IC50 [24]: 230 nM and 1100 nM
intrinsic clearance (CLint) [16]: 59 uL/min/10^6 cells
EC50 (Plasmodium falciparum [19]): 240 nM
IC50 [25]: 1100 nM
